For series [1], the system named is Human immunodeficiency virus 1. As to the kind of experiment: Antiviral activity against X4 tropic HIV-1 NL4-3 infected in human MT4 cells assessed as protection against virus-induced cytopathic effect in absence of ZnCl2 after 5 days by MTT assay. The note with it: Human immunodeficiency virus 1, NL4-3, MT4, 120 h. The series is classed as functional, organism-based. Put shortly: (§1)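 Protection of MT-4 cells from X4 HIV-1 NL4-3 cytopathicity. Infected cells (MOI 0.001, 2.0 × 10^4 cells/well) received graded compound concentrations, without or with ZnCl2 (10 eq), for 5 days at 37 °C. Viable cells were counted by MTT. EC50 is the concentration giving 50% protection; mean of at least three independent experiments.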
A general note: Damage to the host cells serves as the signal in cytopathic effect assays.

Series [2] has as its target T1, C-X-C chemokine receptor type 4 (Homo sapiens, UniProt P61073). Description: Competitive inhibition of [125I]-CXCL12 binding to CXCR4 in human Jurkat cells at 1 uM in absence of ZnCl2 after 2 hrs by gamma counting analysis relative to control. The series is classed as cell-based.
Series [3] relates to Human immunodeficiency virus 1. Description: Antiviral activity against R5 tropic HIV-1 NL(AD8) infected in human MT4 cells assessed as protection against virus-induced cytopathic effect at 10 uM in absence of ZnCl2 after 5 days by MTT assay. The conditions noted are these: Human immunodeficiency virus 1, NL(AD8), MT4, 120 h. The class given is functional.
Series [4] concerns the target T1, C-X-C chemokine receptor type 4. As to the kind of experiment: Competitive inhibition of TAMRAAc-TZ14011 binding to CXCR4 (unknown origin) expressed in CHO cells at 1 uM in presence of ZnCl2 by NanoBRET assay relative to control. The class given is cell-based. Put shortly: (§2)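 Single-point competition in CHO cells stably expressing N-terminally Nluc-tagged CXCR4 (5 x 10^4 cells, seeded 24 h earlier at 37 °C, 5% CO2, medium then replaced with OptiMEM). Cells were incubated with 10 nM TAMRA-Ac-TZ14011 plus 1 µM compound, without or with 10 µM ZnCl2 (10 eq), for 1 h at 25 °C. Furimazine was added and BRET read as acceptor (>610 nm) over donor (460 nm). Inhibition is relative to no compound and to excess Ac-TZ14011; mean ± SEM, n = 3.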
In general terms: BRET reads energy transfer from a luciferase to a nearby fluorophore.

Series [5] in a line: Cytotoxicity against human MT4 cells in absence of ZnCl2. The series is classed as cell-based.
Series [6] has as its target T1, C-X-C chemokine receptor type 4. As to the kind of experiment: Competitive inhibition of TAMRAAc-TZ14011 binding to CXCR4 (unknown origin) expressed in CHO cells at 1 uM in absence of ZnCl2 by NanoBRET assay relative to control. The class given is cell-based. Put shortly: as §2
The test system of series [7] is Human immunodeficiency virus 1. As to the kind of experiment: Antiviral activity against R5 tropic HIV-1 NL(AD8) infected in human MT4 cells assessed as protection against virus-induced cytopathic effect at 10 uM in presence of ZnCl2 after 5 days by MTT assay. The conditions noted are these: Human immunodeficiency virus 1, NL(AD8), MT4, 120 h. The series is classed as functional.

Series [8] relates to Human immunodeficiency virus 1. Description: Antiviral activity against X4 tropic HIV-1 NL4-3 infected in human MT4 cells assessed as protection against virus-induced cytopathic effect in presence of ZnCl2 after 5 days by MTT assay. The note with it: Human immunodeficiency virus 1, NL4-3, MT4, 120 h. The class given is functional, organism-based. The method in brief:
as §1

The target in series [9] is T1, C-X-C chemokine receptor type 4. Description: Competitive inhibition of [125I]-CXCL12 binding to CXCR4 in human Jurkat cells at 1 uM in presence of ZnCl2 after 2 hrs by gamma counting analysis relative to control. The class given is cell-based.
The target is the same in series [10]. Description: Competitive inhibition of TAMRAAc-TZ14011 binding to CXCR4 (unknown origin) expressed in CHO cells in presence of ZnCl2 by NanoBRET assay relative to control. The class given is cell-based. The method in brief: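 Cells were incubated with 10 nM TAMRA-Ac-TZ14011 and compound plus ZnCl2 (10 eq). Furimazine was added and BRET ratio taken as >610 nm over 460 nm emission. Inhibition is scaled between no compound and excess Ac-TZ14011.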

Experimental findings from ChEMBL document CHEMBL4368937, “Design, synthesis and biological evaluation of low molecular weight CXCR4 ligands” (Bioorg Med Chem, 2019) are described below.

T1 sequence (P61073 whole entry): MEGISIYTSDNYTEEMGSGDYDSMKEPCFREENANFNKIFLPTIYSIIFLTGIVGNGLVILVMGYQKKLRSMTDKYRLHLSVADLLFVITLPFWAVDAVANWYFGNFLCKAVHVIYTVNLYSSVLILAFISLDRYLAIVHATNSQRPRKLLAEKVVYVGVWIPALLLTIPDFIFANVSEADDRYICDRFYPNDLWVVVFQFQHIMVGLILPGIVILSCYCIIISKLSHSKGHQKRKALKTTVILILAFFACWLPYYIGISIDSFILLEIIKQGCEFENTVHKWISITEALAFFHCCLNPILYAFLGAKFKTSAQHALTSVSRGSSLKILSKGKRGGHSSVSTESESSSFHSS

Turning to `c1ccc(CN(Cc2ccc3c(c2)-c2cc(CN4CCCNCCNCCCNCC4)ccc2OCCCCO3)Cc2ccccn2)nc1`, the 50% effective concentration (EC50) (in general, the concentration giving half of the maximal effect) in [1] is 670 nM; in series [8], 280 nM. The inhibition – broadly, the relative decrease from the control value, in per cent – amounted to 57.3% in [2], 78.9% in [4], 54.5% in series [6] and 78.4% in series [9]. Also, the inhibition at 10 µM in series [3] and in series [7] was under 30% in each case. The CC50 (commonly the concentration that lowers cell viability or growth by half) in series [5] was over 10000 nM.
As for `c1ccc(CN(Cc2ccc3nc(CN4CCCNCCNCCCNCC4)ccc3c2)Cc2ccccn2)nc1`, the EC50 is over 970 nM in series [1] and 5500 nM in series [8]. Moreover, the inhibition in series [2] is 81%; in series [4], 101%; in series [6] it was 81.1%; in series [9], 110%. This compound also returned a CC50 in [5] of over 10000 nM.
`c1ccc(CN(Cc2ccc3c(c2)-c2cc(CN4CCCNCCNCCCNCC4)ccc2OCCO3)Cc2ccccn2)nc1`: the EC50 in [1] is 1900 nM; in series [8], 970 nM. Further, the inhibition in series [2] was 48.7%; in [4] it was 89%; in series [6], 47.8%; in [9], 119%. The inhibition at 10 µM in series [3] and in series [7] was under 30% in each case. The compound further displayed a CC50 in series [5] of over 10000 nM.
As to `c1ccc(CN(Cc2ccc(-c3ncccc3CN3CCCNCCNCCCNCC3)cc2)Cc2ccccn2)nc1`, the half-maximal effective concentration (EC50) in series [1] worked out at 110 nM; in [8], 61 nM. In addition, the inhibition is 41.4% in [2], 93.9% in series [4], 31.9% in series [6] and 88.5% in [9]. Besides, the inhibition at 10 µM in series [3] and in series [7] was under 30% throughout. The CC50 in series [5] was over 10000 nM. In series [10], the half-maximal inhibitory concentration (IC50) – broadly, the point on the concentration scale where inhibition reaches its midpoint – was 4.5 nM.
As to `c1ccc(CN(Cc2ccc(-c3ccc(CN4CCCNCCNCCCNCC4)cc3)nc2)Cc2ccccn2)nc1`, the concentration for a half-maximal effect (EC50) in series [1] is 590 nM; in [8] it was 130 nM. Also, the inhibition in [2] amounted to 27%; in [4] it was 102%; in series [6], 89.1%; in series [9], 105%. The inhibition at 10 µM in series [3] and in series [7] was under 30% each time. This compound also gave a CC50 in [5] of over 10000 nM.
For `c1ccc(CN(Cc2ccc(-c3ccc(CN4CCCNCCNCCCNCC4)cn3)nc2)Cc2ccccn2)nc1`, the EC50 in series [1] came out at 680 nM; in series [8] it was 900 nM. The inhibition in series [2] turned out to be 68.6%; in series [4] it was 94.4%; in series [6], 75.3%; in series [9], 98.7%. The inhibition at 10 µM in [3] and in [7] was under 30% each time. In [5], this compound had a CC50 of over 10000 nM.
Take `c1ccc(CN(Cc2ccc3ccc(CN4CCCNCCNCCCNCC4)cc3c2)Cc2ccccn2)nc1`: the EC50 was found to be 790 nM in series [1] and 1100 nM in series [8]. The inhibition in series [2] came to 83.5%; in [4] it was 84.8%; in series [6] it was 82.1%; in series [9], 87.5%. The inhibition at 10 µM in series [3] and in series [7] was under 30% each time. The compound also displayed a CC50 in series [5] of over 10000 nM.
Take `c1ccc(CN(Cc2ccc3c(c2)-c2cc(CN4CCCNCCNCCCNCC4)ccc2OCO3)Cc2ccccn2)nc1`: the EC50 in series [1] is 800 nM; in series [8], 870 nM. Moreover, the inhibition in [2] turned out to be 54.4%; in series [4] it was 88.5%; in series [6], 43.5%; in series [9], 95.6%. In addition, the inhibition at 10 µM in series [3] and in series [7] was under 30% in each case. This compound also yielded a half-maximal cytotoxic concentration (CC50) in series [5] of over 10000 nM.
For the compound `c1ccc(CN(Cc2ccccn2)Cc2ccccc2-c2ccc(CN3CCCNCCNCCCNCC3)cc2)nc1`, the EC50 in series [1] was found to be 2600 nM; in series [8] it was 890 nM. Also, the inhibition stood at 79.9% in [2], 87.5% in series [4], 64.6% in series [6] and 84.1% in series [9]. For the same compound, the inhibition at 10 µM in series [3] and in [7] was under 30% each time. This compound also came in with a 50% cytotoxic concentration (CC50) in series [5] of over 10000 nM.
Regarding `c1ccc(CN(Cc2ccc(-c3ccc(CN4CCCNCCNCCCNCC4)cc3)cc2)Cc2ccccn2)nc1`, the EC50 in series [1] was determined as 780 nM; in series [8], 1000 nM. Besides, the inhibition in series [2] turned out to be 33.9%; in series [4], 87.9%; in series [6] it was 51.1%; in series [9], 85.5%. Moreover, the inhibition at 10 µM in [3] and in series [7] was under 30% each time. The compound further returned a 50% cytotoxic concentration (CC50) in [5] of 4800 nM.
Regarding `c1ccc(CN(Cc2ccccn2)Cc2ccccc2-c2ccccc2CN2CCCNCCNCCCNCC2)nc1`, the EC50 in [1] was 1000 nM; in [8], 5800 nM. The inhibition in series [2] came out at 90.4%; in series [4], 99%; in series [6] it was 79.8%; in series [9], 74.1%. The inhibition at 10 µM in series [3] and in series [7] was under 30% each time. Besides, in series [5], the CC50 was over 10000 nM.
Regarding `c1ccc(CN(Cc2ccnc(-c3cc(CN4CCCNCCNCCCNCC4)ccn3)c2)Cc2ccccn2)nc1`, the EC50 is 920 nM in [1] and 200 nM in series [8]. Moreover, the inhibition in [2] came to 100%; in series [4] it was 92.2%; in [6] it was 88.5%; in [9], 99.2%. Further, the inhibition at 10 µM in series [3] and in series [7] was under 30% in each case. In series [5], the CC50 was over 10000 nM.
Regarding `c1ccc(CN(Cc2cccc(-c3ccc(CN4CCCNCCNCCCNCC4)cc3)c2)Cc2ccccn2)nc1`, the EC50 came out at 3100 nM in series [1] and 1000 nM in series [8]. Besides, the inhibition in series [2] was 38.3%; in series [4], 105%; in [6] it was 35.6%; in series [9], 119%. The inhibition at 10 µM in series [3] and in series [7] was under 30% throughout. In [5], this compound showed a CC50 of over 10000 nM.
With `c1ccc(CN(Cc2ccc3c(c2)-c2cc(CN4CCCNCCNCCCNCC4)ccc2OCCCO3)Cc2ccccn2)nc1`, the EC50 in series [1] was determined as 580 nM; in series [8], 300 nM. Further, the inhibition worked out at 32.5% in [2], 81.8% in [4], 50.4% in [6] and 97.1% in series [9]. For the same compound, the inhibition at 10 µM in series [3] and in series [7] was under 30% throughout. The compound also displayed a half-maximal cytotoxic concentration (CC50) in series [5] of over 10000 nM.
Turning to `c1ccc(CN(Cc2cccc(-c3ccccc3CN3CCCNCCNCCCNCC3)c2)Cc2ccccn2)nc1`, the EC50 was determined as 4200 nM in [1] and 1100 nM in [8]. For the same compound, the inhibition is 46.1% in series [2], 83.1% in series [4], 44.4% in series [6] and 116% in [9]. Besides, the inhibition at 10 µM in series [3] and in series [7] was under 30% throughout. In series [5], this compound gave a CC50 of over 10000 nM.
For `c1ccc(CN(Cc2ccnc(-c3ccc(CN4CCCNCCNCCCNCC4)cc3)c2)Cc2ccccn2)nc1`, the half-maximal effective concentration (EC50) in series [1] was 140 nM; in series [8] it was 45 nM. In addition, the inhibition in series [2] is 39.2%; in series [4], 92.6%; in series [6] it was 79.7%; in [9], 89.7%. The inhibition at 10 µM in series [3] and in [7] was under 30% each time. Moreover, in series [5], the CC50 is over 10000 nM.
Turning to `c1ccc(CN(Cc2ccc(-c3cccc(CN4CCCNCCNCCCNCC4)c3)cc2)Cc2ccccn2)nc1`, the EC50 came to 800 nM in series [1] and 1100 nM in series [8]. The inhibition in series [2] is 10.9%; in series [4], 78.2%; in series [6], 89.7%; in series [9], 101%. The inhibition at 10 µM in series [3] and in [7] was under 30% in each case. The CC50 in series [5] is over 10000 nM.
As for `c1ccc(CN(Cc2cccc(-c3cccc(CN4CCCNCCNCCCNCC4)c3)c2)Cc2ccccn2)nc1`, the EC50 in series [1] came to 750 nM; in [8], 980 nM. Further, the inhibition in [2] was found to be 46.6%; in [4], 88.4%; in series [6], 40.4%; in [9], 105%. Further, the inhibition at 10 µM in series [3] and in [7] was under 30% in each case. This compound also displayed a CC50 in series [5] of over 10000 nM.
